Measurements reported in ChEMBL document CHEMBL5303300, “EUbOPEN Chemogenomics Library - Multiplex” (2023).
Several values for one entry are separate records, joined by “and”; a condition that tells them apart may be missing. Equal entries are not always repeated.

Test system: Fibroblast
Assay: Multiplex assay against human fibroblast
Type: toxicity, cell-based
Settings: number of replicates 2
How it was run: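 Hoechst33342, BioTracker Green Microtubule Cytoskeleton Dye, MitoTracker Red and Annexin V Alexa Fluor 680 were added to live cells at seeding, and imaging on a CQ1 microscope at 37°C and 5% CO2 followed compound addition. Gating by CellPathfinder machine learning separated cells into Hoechst high-intensity objects or normal cells, then normal cells into healthy, pyknosed or fragmented nuclei, then pyknosed cells into mitotic or apoptotic. Per cents of healthy-nucleus cells are reported for the tubulin, mitochondrial-mass and membrane-permeability phenotypes.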

[1] = 12 h, 1 µM, compound concentration 1 uM
[2] = 12 h, 10 µM, compound concentration 10 uM
[3] = 24 h, 1 µM, compound concentration 1 uM
[4] = 24 h, 10 µM, compound concentration 10 uM
[5] = 48 h, 1 µM, compound concentration 1 uM
[6] = 48 h, 10 µM, compound concentration 10 uM

Row | SMILES | Population Apoptotic (%) [1] | Population Healthy Nuclei (%) [1] | Population Mitotic Cells (%) [1] | Total Cell Count [1] | Population Apoptotic (%) [2] | Population Healthy Nuclei (%) [2] | Population Hoechst High Intensity Objects (%) [2] [%] | Population Mitotic Cells (%) [2] | Population Normal (%) [2] | Total Cell Count [2] | Population Apoptotic (%) [3] | Population Healthy Nuclei (%) [3] | Population Mitotic Cells (%) [3] | Total Cell Count [3] | Population Apoptotic (%) [4] | Population Healthy Nuclei (%) [4] | Population Hoechst High Intensity Objects (%) [4] [%] | Population Mitotic Cells (%) [4] | Population Apoptotic (%) [6] | Population Healthy Nuclei (%) [6] | other results
1 | CS(=O)(=O)c1ccc(C(=O)Nc2cc(F)c(F)c(COc3cc(F)c(Br)cc3CN3CC[C@H](O)C3)c2)c(Cl)c1.O=CO | 25% and 38% | 55% | 75% and 61% | 220 and 267 | 80% and 55% | 29% | 0 | 20% and 44% | 100% and 99% | 162 and 357 | 54% and 55% | 64% and 54% | 45% and 44% | 246 and 309 | 94% and 79% | 35% and 27% | 0 | 5% | 93% and 91% | 25% and 19% | Population Hoechst High Intensity Objects (%) [1]: 0%; Population Normal (%) [1]: 100%; Population Hoechst High Intensity Objects (%) [3]: 0%; Population Normal (%) [3]: 99%; Population Normal (%) [4]: 100% and 99%; Total Cell Count [4]: 154 and 339; Population Apoptotic (%) [5]: 73% and 71%; Population Healthy Nuclei (%) [5]: 61% and 60%; Population Hoechst High Intensity Objects (%) [5]: 0%; Population Mitotic Cells (%) [5]: 26%; Population Normal (%) [5]: 99%; Total Cell Count [5]: 294 and 351; Population Hoechst High Intensity Objects (%) [6]: 0%; Population Mitotic Cells (%) [6]: 6% and 8%; Population Normal (%) [6]: 99%; Total Cell Count [6]: 147 and 311
2 | CC(=O)O[C@H]1C(=O)[C@@]2(C)[C@H]([C@H](OC(=O)c3ccccc3)[C@]3(O)C[C@H](OC(=O)[C@H](O)[C@@H](NC(=O)c4ccccc4)c4ccccc4)C(C)=C1C3(C)C)[C@]1(OC(C)=O)CO[C@@H]1C[C@@H]2O [PACLITAXEL] |  |  |  |  | 50% and 51% and 43% and 57% | 60% and 57% and 66% | 0 | 50% and 48% and 56% and 42% | 100% and 99% |  |  |  |  |  | 68% and 71% and 75% and 53% | 61% and 56% and 63% | 0 | 31% and 28% and 24% and 46% | 92% and 82% and 86% and 71% | 60% and 62% and 63% | Population Fragmented Nuclei (%) [2]: 18% and 14% and 8% and 16%; Population Membrane Permeable-Phenotype (%) [2]: 2% and 1%; Population Mitochondria Different-Phenotype (%) [2]: 4% and 1% and 2% and 7%; Population Pyknosed Nuclei (%) [2]: 21% and 28% and 24% and 17%; Population Tubulin-Different-Phenotype (%) [2]: 14% and 15% and 13%; Population Fragmented Nuclei (%) [4]: 14% and 11% and 18%; Population Membrane Permeable-Phenotype (%) [4]: 0% and 2% and 1%; Population Mitochondria Different-Phenotype (%) [4]: 4% and 10% and 7% and 8%; Population Normal (%) [4]: 100% and 99%; Population Pyknosed Nuclei (%) [4]: 23% and 28% and 25% and 19%; Population Fragmented Nuclei (%) [6]: 23% and 16% and 19% and 22%; Population Hoechst High Intensity Objects (%) [6]: 0%; Population Membrane Permeable-Phenotype (%) [6]: 1% and 7% and 3%; Population Mitochondria Different-Phenotype (%) [6]: 6% and 9% and 7%; Population Normal (%) [6]: 100% and 99%; Population Pyknosed Nuclei (%) [6]: 15% and 20% and 16%; Population Tubulin-Different-Phenotype (%) [6]: 14% and 19% and 11% and 10%
3 | CS(=O)(=O)c1ccc(C(=O)Nc2cccc(COc3cc(F)c(Br)cc3CN3CC[C@H](O)C3)c2)c(Cl)c1.O=CO | 46% and 35% | 48% and 72% | 53% and 64% | 114 and 171 | 51% and 40% | 48% and 51% |  | 48% and 59% |  | 211 and 262 | 55% and 57% | 50% | 42% | 120 and 190 | 77% and 74% | 53% and 58% |  | 22% | 92% and 82% | 62% and 60% | Population Pyknosed Nuclei (%) [1]: 41% and 16%; Population Pyknosed Nuclei (%) [2]: 33% and 23%; Population Pyknosed Nuclei (%) [3]: 39% and 18%; Population Pyknosed Nuclei (%) [4]: 26% and 19%; Total Cell Count [4]: 217 and 251; Population Apoptotic (%) [5]: 75% and 82%; Population Healthy Nuclei (%) [5]: 62%; Population Mitotic Cells (%) [5]: 24%; Population Pyknosed Nuclei (%) [5]: 23% and 11%; Total Cell Count [5]: 123 and 198; Population Mitotic Cells (%) [6]: 7%; Population Pyknosed Nuclei (%) [6]: 15% and 14%; Total Cell Count [6]: 245 and 274
